Screening results (PubChem)
Apaf-1 inh = inhibitors of human Apaf-1 apoptosome, primary screen, biochemical, DEVD-Rh110 fluorescence, uHTS; inhibition, % at 20 µM; reconstituted apoptosome caspase-3 activity; Apoptotic protease-activating factor 1 (Homo sapiens), O14727; 330,000 tested, 0.71% active; active = inhibition of at least 40% at 20 µM;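 also: plate controls were DMSO wells for no effect and DEVD-CHO caspase inhibitor wells for full effect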
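Assay system – apoptosome proteins · Medium – Hepes buffer, pH 7.5 · Also added – cytochrome c with DEVD-Rh110 · Timing – 30 min compound preincubation, 50 min activation, room temperature · Detection – Rh110 fluorescence, excitation 480 nm, emission 540 nm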
TCR CD3 inh = inhibitors of human TCR-CD3 interaction, primary screen, biochemical, fluorescence, TAMRA-labeled TCR probe | inhibition, % at 9.4 µM | 360,000 tested, 0.37% active | AID 651800, 2012; in the data active = inhibition above about 19%;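 also: recombinant mutant TCR 2C K166C tagged with TAMRA read by polarization; 0% = receptor in buffer alone and 100% = receptor with positive control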
SIAE inh = human SIAE inhibitors, primary screen, biochemical, fluorescence polarization, FP-Rh probe, 1536-well HTS; Sialate O-acetylesterase (Homo sapiens), Q9HAT2; SIAE FP-Rh probe binding; inhibition, % at 9.66 µM; 370,000 tested, 0.69% active;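 active = inhibition above a cutoff: mean of compounds within the control limits plus 3 SD of those, cut at about 17% in these data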;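 also: 0% = plate median of compound wells and 100% = probe without SIAE protein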
PAD4 FP inh = human PAD4 inhibitors, primary screen, biochemical, fluorescence polarization, 1536-well format; Protein-arginine deiminase type-4 (Homo sapiens), Q9UM07; 330,000 tested, 0.41% active; inhibition, % at 6.36 µM; recombinant PAD4, RCA probe fluorescence polarization;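 active = percent inhibition above a cutoff equal to the mean of all tested compounds plus 3 SD, cut at about 15% in these data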;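 also: 0% = PAD4 with RCA probe and DMSO and 100% = probe without PAD4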
TDP2 absorb = human TDP2 enzyme inhibitors, primary screen, biochemical, epi absorbance, recombinant enzyme. Tyrosyl-DNA phosphodiesterase 2 (Homo sapiens), O95551. T5PNP hydrolysis, p-nitrophenol absorbance 415 nm. inhibition, % at 12.8 µM. 370,000 tested, 0.34% active. AID 720702, 2013;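 active = inhibition above the mean of all tested compounds plus 3 SD, set per campaign, cut at about 25% in these data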;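 also: 0% = DMSO with enzyme and 100% = buffer with substrate but no TDP2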
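Incubation: 2 h at 37 °C; Test system: recombinant human TDP2; Quantity: enzyme 120 nM; Read-out basis: percent inhibition; Medium: 50 mM Tris-HCl pH 7.5 with Mg2+, KCl, DTT, BSA; Repeats: single replicate; Compound: 12.8 µM single point, 1% DMSO; Signal: epi absorbance; Reagent: 5 mM T5PNP chromogenic substrate; Benchmarks: no-enzyme high, DMSO-plus-enzyme low.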
GSTO1 inh = inhibitors of recombinant GSTO1, primary screen, counter-screen for RBBP9 inhibitor project, biochemical, fluorescence polarization. activity-based probe fluorescence polarization. inhibition, % at 5.96 µM. 300,000 tested, 1.1% active. Glutathione S-transferase omega-1 (Homo sapiens), P78417. AID 1974, 2009;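 active = inhibition above the campaign mean inhibition plus 3 SD, cut at about 35% in these data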;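 also: 0% = GSTO1-1 with DMSO and 100% = wells lacking GSTO1-1 enzyme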
TDP2 inh conf = human TDP2 enzyme inhibitors, retest, confirmation, biochemical, epi absorbance, recombinant enzyme | shares compounds with TDP2 absorb | absorbance read-out | inhibition, % at 12.8 µM | 1,100 tested, 22% active | AID 743263, 2014; in the data active = inhibition above about 25%;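 also: 0% = vehicle with enzyme and 100% = no enzyme buffer only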
Active calls of the source: *; . = not tested or not shown. In the library only some 2.4% were active in any assay of this set; here they are far more common.

SMILES | Apaf-1 inh | TCR CD3 inh | SIAE inh | PAD4 FP inh | TDP2 absorb | GSTO1 inh | TDP2 inh conf
COc1ccc(NC(=O)CCCCn2c(=O)[nH]c3ccccc3c2=O)cc1 | 7 | 5 | -2 | -4 | 7 | 5 | .
O=C(COc1ccccc1F)Nc1ccc2[nH]c(=O)[nH]c2c1 | 2 | 6 | -4 | 2 | 28* | -3 | 6
CN(CC(=O)Nc1ccc(F)cc1)C(=O)Cc1ccsc1 | 0 | -5 | 3 | -2 | 1 | . | .
COc1ccc(N2CCN(C(=O)COC(=O)c3cccc(OC)c3O)CC2)cc1 | -4 | 5 | 10 | 0 | 2 | . | .
Cc1nn(-c2ccccc2)c(N)c1C1(O)C(=O)Nc2ccc([N+](=O)[O-])cc21 (stereo not given) | 4 | 3 | 8 | -2 | 33* | 7 | -4
Cc1nc2scc(C)n2c(=O)c1S(=O)(=O)NCc1ccc(F)cc1 | 5 | -3 | -1 | -2 | 25* | 3 | -10
COc1ccc(C(=O)NCC(O)CN2CCOCC2)cc1[N+](=O)[O-] (stereo not given) | 0 | 5 | -2 | -5 | 25* | 5 | -2
COc1ccc2oc(C(=O)N(C)CCOc3ccc(Cl)cc3)c(C)c2c1 | 20 | -2 | -5 | 0 | -7 | 1 | .
C[C@H](NC(=O)Cn1cncn1)c1ccccc1 | -11 | 1 | -3 | -4 | -10 | 5 | .
COc1ccc(NC(=O)Cn2c(=O)n(-c3ccccc3)c(=O)c3oc4ccccc4c32)c(OC)c1 | 2 | 1 | 1 | -1 | 3 | 0 | .
O=c1cc(-c2ccccc2)[nH]n1-c1nc2ccccc2[nH]1 | 22 | 6 | 8 | -2 | 6 | -9 | .
CCc1ccccc1NC(=O)CCCN1C(=O)C2CC=CCC2C1=O (stereo not given) | 3 | 0 | -6 | -4 | 3 | -2 | .
Cc1cc(NC2=CC(=O)C(=O)c3ccccc32)no1 | . | 0 | 8 | . | 29* | . | 69*
CC(=O)Nc1ccc(NC(=O)N2CCCCC2)cc1 | -7 | -3 | 1 | 6 | -13 | 7 | .
Cc1ccc(C)c(S(=O)(=O)NCc2ccc(C(=O)N3CCOCC3)cc2)c1 | -47 | 6 | 4 | -2 | 25* | 1 | -5
CC(C)(C)OC(=O)NCCCCCc1nnc(SCc2c(F)cccc2Cl)o1 | 17 | 1 | -2 | -2 | -2 | 7 | .
Cc1cnc(CNC(=O)CC2C(=O)NCCN2Cc2cccc(F)c2F)cn1 (stereo not given) | 2 | 5 | -5 | 2 | 25* | 16 | -3
Cc1cc(NC(=O)CCN2C(=O)c3ccccc3C2=O)no1 | -6 | -2 | -5 | -8 | -1 | -1 | .
COc1ccc(N(C(=O)Cn2nnc(-c3ccccc3F)n2)C(C(=O)NCC2CCCO2)c2ccc(Cl)cc2)cc1 (stereo not given) | 2 | 3 | -2 | -1 | 26* | 7 | 2
COC1=C(Nc2ccc(OC)cc2)C(=O)c2ccccc2C1=O | 27 | -7 | 3 | -15 | 60* | 17 | 4
COC(=O)C1=C(C)N(Cc2ccccc2C(F)(F)F)C(=NCc2ccc3c(c2)OCO3)NC1CCc1ccccc1 (stereo not given) | . | 1 | -2 | . | 1 | . | .
O=C(Cc1nnc(NC(=O)c2ccccc2)s1)N/N=C/c1cccc(O)c1 | 4 | 10 | -42 | 0 | 0 | -15 | .
CCOC(=O)N1C2=NC(C(=O)OC)=C(C(=O)OC)[C@@H]3Nc4ccccc4[C@]23C[C@H]1C(=O)OC | -5 | 5 | 9 | -2 | 7 | 10 | .
Nc1cc2nn(-c3ccccc3)nc2cc1Cl | . | 4 | 16 | . | 70* | . | 47*
